# Reference: ChEMBL document CHEMBL4364248, “Discovery of 1,2,4-oxadiazole-Containing hydroxamic acid derivatives as histone deacetylase inhibitors potential application in cancer therapy” (Eur J Med Chem, 2019)
# The source made the active and inactive calls. The calls are words filed in the database; no cut-off is given here.
# Tests used:
# Histone deacetylase 1 [1] = biological target: T1, Histone deacetylase 1 (Homo sapiens, UniProt Q13547); assay: Inhibition of recombinant full length HDAC1 (unknown origin) using Ac-peptide-AMC as substrate after 1 hr by fluorescence assay
# [2] = Toxicity in NOD/SCID mouse xenografted with human Daudi cells assessed as organ damage at 10 mg/kg, iv treated on day 1,3 and 5 per week and measured for every 2 days by H and E staining based assay; format: organism-based; conditions: in vivo, 48 h
# How it was run: (§1)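 Female NOD/SCID mice (5–6 weeks) bearing s.c. Daudi xenografts, six per group. Dosing was 10 mg/kg i.v. or 20 mg/kg p.o. in 8% HP-β-CD on days 1, 3 and 5 weekly. Behaviour was observed, and organ tissues were collected at sacrifice for H&E staining.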
# JeKo-1 [3] = assay: Induction of apoptosis in human JeKo1 cells assessed as late apoptotic cells at 100 nM after 48 hrs by annexin V-FITC/propidium iodide staining-based flow cytometric method (reference value: 3.07 %); format: functional
# How it was run: (§2)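 Jeko-1 cells were grown in RPMI-1640 with 10% FBS at 37 °C under 5% CO2. They were exposed to 0, 10, 100 or 1000 nM for 48 h, then apoptosis induction was analysed.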
# JeKo-1 [4] = assay: Induction of apoptosis in human JeKo1 cells assessed as early apoptotic cells at 100 nM after 48 hrs by annexin V-FITC/propidium iodide staining-based flow cytometric method (reference value: 3.34 %); format: functional; how it was run: as §2
# JeKo-1 [5] = assay: Cell cycle arrest in human JeKo1 cells assessed as accumulation at G1 phase at 1000 nM after 24 hrs by propidium iodide staining based flow cytometric analysis (reference value: 63.16 %); format: functional
# [6] = biological target: Protein deacetylase HDAC6 (Homo sapiens, UniProt Q9UBN7); assay: Inhibition of recombinant full length HDAC6 (unknown origin) using Ac-peptide-AMC as substrate after 1 hr by fluorescence assay
# [7] = biological target: T2, Histone deacetylase 1/2/3 (Homo sapiens) (UniProt Q13547+O15379+Q92769); assay: Inhibition of HDAC1/2/3 in human MM1S cells assessed as increase in H3 acetylation after 6 hrs by Western blot analysis; format: cell-based
# JeKo-1 [8] = assay: Induction of apoptosis in human JeKo1 cells assessed as viable cells at 10 nM after 48 hrs by annexin V-FITC/propidium iodide staining-based flow cytometric method (reference value: 91.6 %); format: functional; conditions: JeKo-1, 48 h, read-out: Activity; how it was run: as §2
# JeKo-1 [9] = assay: Cell cycle arrest in human JeKo1 cells assessed as accumulation at G2/M phase at 1000 nM after 24 hrs by propidium iodide staining based flow cytometric analysis (reference value: 10.71 %); format: functional
# JeKo-1 [10] = assay: Cell cycle arrest in human JeKo1 cells assessed as accumulation at S phase at 10 nM after 24 hrs by propidium iodide staining based flow cytometric analysis (reference value: 26.13 %); format: functional
# Histone deacetylase 1 [11] = biological target: T1, Histone deacetylase 1; assay: Inhibition of recombinant full length HDAC1 (unknown origin) using Ac-peptide-AMC as substrate at 100 nM after 1 hr by fluorescence assay relative to control
# How it was run: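 Full-length recombinant HDAC1 or HDAC6 was incubated with compound, trypsin and Ac-peptide-AMC substrate for 1 h at room temperature. Fluorescence was read at ex 355/em 460 nm. Inhibition was calculated against the DMSO vehicle control.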
# [12] = Oral bioavailability in Sprague-Dawley rat at 5 mg/kg measured upto 24 hrs by LC-MS/MS analysis; format: ADME, organism-based; conditions: in vivo
# How it was run: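 SD rats (200-250 g), six per time point, given 5 mg/kg as a tail-vein bolus or orally. Blood was taken by cardiac puncture before dosing and at 5, 15, 30, 45 min and 1, 2, 4, 6, 8, 10, 12 and 24 h. Plasma was spun at 4000 g for 15 min at 4 °C and stored at -80 °C. Analysis was LC-MS/MS with multiple-reaction monitoring, followed by noncompartmental analysis.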
# HCT-116 = assay: Antiproliferative activity against human HCT116 cells after 72 hrs by MTT assay; format: functional, cell-based; conditions: HCT-116, 72 h
# [13] = Toxicity in NOD/SCID mouse xenografted with human Daudi cells assessed as abnormal behavior at 20 mg/kg, po treated on day 1,3 and 5 per week and measured for every 2 days; format: organism-based; conditions: in vivo, 48 h; how it was run: as §1
# [14] = biological target: T2, Histone deacetylase 1/2/3 (Homo sapiens); assay: Inhibition of HDAC1/2/3 in human MM1S cells assessed as upregulation of H3 acetylation at 40 nM after 6 hrs by Western blot analysis; format: cell-based
# JeKo-1 [15] = assay: Antiproliferative activity against human JeKo1 cells after 72 hrs by MTT assay; format: functional, cell-based; conditions: JeKo-1, 72 h
# Daudi [16] = assay: Antitumour activity against human Daudi cells xenografted in NOD/SCID mouse assessed as increase in acetylated H4 expression at 10 mg/kg, iv treated on day 1,3 and 5 per week by immunohistochemical analysis; format: functional, organism-based
# How it was run: (§3)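 Daudi s.c. xenografts in female NOD/SCID mice (5–6 weeks) were randomized six per group at 100–200 mm3. Dosing was 10 mg/kg i.v. or 20 mg/kg p.o. in 8% HP-β-CD on days 1, 3 and 5 weekly. Tumors were collected at study end for immunohistochemistry, with comparison to the control group.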
# MDA-MB-231 = assay: Antiproliferative activity against human MDA-MB-231 cells after 72 hrs by MTT assay; format: functional, cell-based; conditions: MDA-MB-231, 72 h
# Daudi [17] = assay: Antitumour activity against human Daudi cells xenografted in NOD/SCID mouse assessed as increase in acetylated H4 expression at 20 mg/kg, po treated on day 1,3 and 5 per week by immunohistochemical analysis; format: functional, organism-based; how it was run: as §3
# JeKo-1 [18] = assay: Induction of apoptosis in human JeKo1 cells after 48 hrs by annexin V-FITC/propidium iodide staining-based flow cytometric method; format: functional, cell-based; how it was run: as §2
# JeKo-1 [19] = assay: Induction of apoptosis in human JeKo1 cells assessed as early apoptotic cells at 10 nM after 48 hrs by annexin V-FITC/propidium iodide staining-based flow cytometric method (reference value: 3.34 %); format: functional; how it was run: as §2
# [20] = Antiproliferative activity against human ARD cells after 72 hrs by MTT assay; format: functional, cell-based
# JeKo-1 [21] = assay: Cell cycle arrest in human JeKo1 cells assessed as accumulation at S phase at 1000 nM after 24 hrs by propidium iodide staining based flow cytometric analysis (reference value: 26.13 %); format: functional
# JeKo-1 [22] = assay: Cell cycle arrest in human JeKo1 cells assessed as accumulation at G1 phase at 100 nM after 24 hrs by propidium iodide staining based flow cytometric analysis (reference value: 63.16 %); format: functional
# JeKo-1 [23] = assay: Induction of cell cycle arrest in human JeKo1 cells assessed as accumulation at G1 phase after 24 hrs by propidium iodide staining-based flow cytometric method; format: functional
# JeKo-1 [24] = assay: Cell cycle arrest in human JeKo1 cells assessed as accumulation at G2/M phase at 10 nM after 24 hrs by propidium iodide staining based flow cytometric analysis (reference value: 10.71 %); format: functional
# [25] = biological target: Polyamine deacetylase HDAC10 (Homo sapiens, UniProt Q969S8); assay: Inhibition of recombinant N-terminal FLAG-tagged human HDAC10 (2 to 631 residues) expressed in baculovirus infected Sf9 cells using Ac-peptide-AMC as substrate after 1 hr by fluorescence assay
# JeKo-1 [26] = assay: Induction of apoptosis in human JeKo1 cells assessed as necrotic cells at 1000 nM after 48 hrs by annexin V-FITC/propidium iodide staining-based flow cytometric method (reference value: 2.03 %); format: functional; how it was run: as §2
# T1 sequence (Q13547 whole entry): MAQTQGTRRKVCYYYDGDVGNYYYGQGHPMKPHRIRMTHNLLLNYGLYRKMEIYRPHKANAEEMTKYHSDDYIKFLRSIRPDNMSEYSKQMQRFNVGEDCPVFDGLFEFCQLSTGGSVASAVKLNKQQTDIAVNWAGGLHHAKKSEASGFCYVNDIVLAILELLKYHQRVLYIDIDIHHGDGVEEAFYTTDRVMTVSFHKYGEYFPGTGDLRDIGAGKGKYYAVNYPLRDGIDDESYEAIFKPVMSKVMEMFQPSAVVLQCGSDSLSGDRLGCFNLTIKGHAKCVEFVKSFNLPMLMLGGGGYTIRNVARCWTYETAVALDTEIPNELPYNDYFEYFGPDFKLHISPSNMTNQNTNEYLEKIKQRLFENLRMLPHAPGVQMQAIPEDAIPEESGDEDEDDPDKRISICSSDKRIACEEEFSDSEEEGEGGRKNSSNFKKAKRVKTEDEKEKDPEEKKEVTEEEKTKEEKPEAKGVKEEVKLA
# Sequence of Protein deacetylase HDAC6 (Q9UBN7 whole entry): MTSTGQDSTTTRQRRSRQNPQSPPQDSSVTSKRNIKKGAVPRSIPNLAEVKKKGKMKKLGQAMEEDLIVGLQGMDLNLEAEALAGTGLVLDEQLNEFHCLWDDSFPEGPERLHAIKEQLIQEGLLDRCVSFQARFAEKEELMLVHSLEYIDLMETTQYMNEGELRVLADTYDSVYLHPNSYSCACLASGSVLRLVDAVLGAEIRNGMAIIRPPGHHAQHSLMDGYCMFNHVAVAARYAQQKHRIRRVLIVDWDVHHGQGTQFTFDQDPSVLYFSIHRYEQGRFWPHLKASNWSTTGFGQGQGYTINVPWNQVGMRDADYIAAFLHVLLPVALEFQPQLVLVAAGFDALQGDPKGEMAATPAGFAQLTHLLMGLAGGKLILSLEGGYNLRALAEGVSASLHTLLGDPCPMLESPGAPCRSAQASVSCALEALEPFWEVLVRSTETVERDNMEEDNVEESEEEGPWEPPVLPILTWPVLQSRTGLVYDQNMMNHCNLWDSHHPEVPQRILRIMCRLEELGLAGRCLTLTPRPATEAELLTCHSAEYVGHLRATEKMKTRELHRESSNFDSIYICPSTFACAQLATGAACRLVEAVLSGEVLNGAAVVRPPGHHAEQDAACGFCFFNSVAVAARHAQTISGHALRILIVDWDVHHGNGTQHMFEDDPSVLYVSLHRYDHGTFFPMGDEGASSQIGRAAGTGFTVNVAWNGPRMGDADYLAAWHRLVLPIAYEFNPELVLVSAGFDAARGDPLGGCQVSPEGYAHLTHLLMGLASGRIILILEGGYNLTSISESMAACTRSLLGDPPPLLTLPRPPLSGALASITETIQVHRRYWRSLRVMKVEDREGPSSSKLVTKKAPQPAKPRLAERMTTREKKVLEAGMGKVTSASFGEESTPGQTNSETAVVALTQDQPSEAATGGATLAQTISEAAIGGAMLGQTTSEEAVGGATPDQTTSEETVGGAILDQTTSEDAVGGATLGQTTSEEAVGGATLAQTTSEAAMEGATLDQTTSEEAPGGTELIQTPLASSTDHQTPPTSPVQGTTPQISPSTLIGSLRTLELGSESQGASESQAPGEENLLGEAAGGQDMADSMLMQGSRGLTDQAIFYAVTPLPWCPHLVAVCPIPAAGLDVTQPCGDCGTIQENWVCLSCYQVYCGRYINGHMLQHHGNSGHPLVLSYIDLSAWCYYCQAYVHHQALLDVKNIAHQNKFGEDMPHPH
# Sequence of Polyamine deacetylase HDAC10 (Q969S8 whole entry, the tested form may be a part): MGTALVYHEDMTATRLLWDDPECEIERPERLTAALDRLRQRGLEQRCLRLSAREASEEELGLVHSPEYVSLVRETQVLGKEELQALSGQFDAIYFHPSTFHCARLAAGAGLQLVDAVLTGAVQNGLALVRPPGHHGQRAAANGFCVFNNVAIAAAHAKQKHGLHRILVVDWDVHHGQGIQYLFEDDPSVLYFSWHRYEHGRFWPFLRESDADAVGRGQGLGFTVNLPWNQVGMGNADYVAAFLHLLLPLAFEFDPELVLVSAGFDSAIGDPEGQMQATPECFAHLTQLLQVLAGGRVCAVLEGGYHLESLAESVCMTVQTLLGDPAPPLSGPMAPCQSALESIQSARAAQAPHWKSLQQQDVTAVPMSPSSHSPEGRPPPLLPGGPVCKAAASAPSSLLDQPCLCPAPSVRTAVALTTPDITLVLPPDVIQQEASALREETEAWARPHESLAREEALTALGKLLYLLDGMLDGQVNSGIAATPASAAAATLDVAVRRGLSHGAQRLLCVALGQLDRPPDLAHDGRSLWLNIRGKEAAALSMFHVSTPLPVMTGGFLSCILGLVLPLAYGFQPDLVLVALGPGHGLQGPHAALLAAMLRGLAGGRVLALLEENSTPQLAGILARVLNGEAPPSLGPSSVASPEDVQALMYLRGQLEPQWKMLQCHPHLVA
smiles,measurement,setting,value
Cc1ccc(CN2CCC(c3noc(CN(C)c4ncc(C(=O)NO)cn4)n3)CC2)cc1,IC50,Histone deacetylase 1 [1],1.8 nM
same,Activity,[2],Non-Toxic
same,Activity,JeKo-1 [3],17.3%
same,Activity,JeKo-1 [4],28.3%
same,Activity,JeKo-1 [5],82.86%
same,IC50,[6],56 nM
same,inhibition,[7],Dose-dependent effect
same,viability at 0.01 µM,JeKo-1 [8],91.8%
same,Activity,JeKo-1 [9],4.32%
same,Activity,JeKo-1 [10],24%
same,inhibition,Histone deacetylase 1 [11],96%
same,bioavailability,[12],53.5%
same,IC50,HCT-116,16 nM
same,Activity,[13],Non-Toxic
same,inhibition,[14],Active
same,IC50,JeKo-1 [15],7.2 nM
same,Activity,Daudi [16],Active
same,IC50,MDA-MB-231,25.6 nM
same,Activity,Daudi [17],Active
same,Activity,JeKo-1 [18],Dose-dependent effect
same,Activity,JeKo-1 [19],5.57%
same,IC50,[20],44.9 nM
same,Activity,JeKo-1 [21],12.82%
same,Activity,JeKo-1 [22],80.74%
same,Activity,JeKo-1 [23],Dose-dependent effect
same,Activity,JeKo-1 [24],9.1%
same,IC50,[25],102 nM
same,Activity,JeKo-1 [26],0.096%
